Assay results pooled from the literature.
Lines come from different studies, so protocols differ.
Target: Mitogen-activated protein kinase kinase kinase kinase 2 (MAP4K2, Homo sapiens, UniProt Q12851)
One construct used (Q12851 1-820): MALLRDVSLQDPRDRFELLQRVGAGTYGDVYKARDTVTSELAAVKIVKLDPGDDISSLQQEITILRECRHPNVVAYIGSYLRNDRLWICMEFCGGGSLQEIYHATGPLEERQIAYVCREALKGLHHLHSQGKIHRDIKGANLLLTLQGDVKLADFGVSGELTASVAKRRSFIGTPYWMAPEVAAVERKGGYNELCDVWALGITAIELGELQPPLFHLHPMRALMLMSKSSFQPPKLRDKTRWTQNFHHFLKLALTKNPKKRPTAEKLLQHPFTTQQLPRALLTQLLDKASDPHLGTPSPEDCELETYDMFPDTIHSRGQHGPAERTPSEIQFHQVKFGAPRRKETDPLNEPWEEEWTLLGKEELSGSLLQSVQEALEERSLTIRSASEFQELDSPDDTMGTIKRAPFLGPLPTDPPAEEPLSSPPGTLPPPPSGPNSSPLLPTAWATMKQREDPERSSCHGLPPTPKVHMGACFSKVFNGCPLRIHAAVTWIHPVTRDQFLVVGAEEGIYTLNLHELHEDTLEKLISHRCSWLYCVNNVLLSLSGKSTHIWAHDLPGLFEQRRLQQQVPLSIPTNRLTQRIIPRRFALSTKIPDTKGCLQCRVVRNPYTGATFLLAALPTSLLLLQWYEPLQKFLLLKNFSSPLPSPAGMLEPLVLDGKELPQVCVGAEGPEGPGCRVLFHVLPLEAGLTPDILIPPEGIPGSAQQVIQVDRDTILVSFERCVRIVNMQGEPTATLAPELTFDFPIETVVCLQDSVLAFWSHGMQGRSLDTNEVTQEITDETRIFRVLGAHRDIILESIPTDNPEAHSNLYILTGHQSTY

| Structure (SMILES) | effect on | action | technique | concentration | endpoint | value |
| --- | --- | --- | --- | --- | --- | --- |
| Nc1ncc(-c2nc(N3CCOCC3)nc(N3CCOCC3)n2)c(C(F)F)n1 | binding | – | competition with immobilised ligand | 10 µM | remaining binding | 78% |
| O=c1[nH]c2ccccc2n1C1CCN(Cc2ccc(-c3[nH]c4cc5ncnc5cc4nc3-c3ccccc3)cc2)CC1 | cell-free assay | – | – | 0.5 µM | remaining signal | 105% |
| COc1cc(Nc2ncc(F)c(Nc3ccc4c(n3)NC(=O)C(C)(C)O4)n2)cc(OC)c1OC | binding | – | competition with immobilised ligand | 10 µM | inhibition | 85% |
| N#CC1(c2ccccn2)CCN(Cc2cc(C(=O)O)c(=O)n3ccccc23)CC1 | cell-free assay | – | competition with immobilised ligand | 1 µM | remaining binding | 81% |
| Cc1nn(C)cc1-c1nc2c(N3CCN(Cc4ccc(Cl)cc4)CC3)c(Cl)cnc2[nH]1 | binding | – | competition with immobilised ligand | 1 µM | remaining binding | 85% |
| Cn1cc(-c2cc(F)cc(N3CCn4c(cc5c4CCCC5)C3=O)c2CO)cc(Nc2ccc(N3CCN(C4COC4)CC3)cn2)c1=O | enzyme activity | inhibitor | – | 0.1 µM | inhibition | 2% |
| CC(C)(C)c1cc(C=C(C#N)C#N)cc(Br)c1O | enzyme activity | inhibitor | – | 0.5 µM | remaining activity | 113% |
| Cn1cncc1[C@@](O)(COc1ccc(C#N)cc1-c1ccc(OC(F)(F)F)cc1)c1ccc(C#N)cc1 | cell-free assay | – | competition with immobilised ligand | 1 µM | remaining binding | 100% |
| COc1ncccc1-c1cnn2ccc(N3CCN(C(=O)OC(C)C)CC3)nc12 | binding | – | competition with immobilised ligand | 1 µM | remaining binding | 65% |
